For orientation: pIC50 means the negative decadic logarithm of the IC50, by convention in mol/L. The inhibition is the drop in the measured response relative to a control, in per cent.

The record followed here is ChEMBL document CHEMBL1158356, “Synthesis, anti-tuberculosis activity and 3D-QSAR study of amino acid conjugates of 4-(adamantan-1-yl) group containing quinolines” (Eur J Med Chem, 2009).

pIC50: −log10 of the molar value.

Series [1] concerns Mycobacterium tuberculosis. Kind of series: Antimycobacterial activity against rifampicin/isoniazid-susceptible Mycobacterium tuberculosis H37Rv ATCC 27294 by BACTEC 460 radiometric method. In kind it is functional, organism-based. An outline of the steps:
(§1)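 Radiometric BACTEC 460 growth test on H37Rv (ATCC 27294). Compounds reaching at least 90% inhibition at 6.25 were retested at the lower concentrations 3.125 and 1.0, with % inhibition recorded. […] Isoniazid served as the reference standard.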

Series [2] has as its system Vero. Kind of series: Cytotoxicity against african green monkey Vero cells up to 50 ug/ml. In kind it is cell-based. The settings on record: chlorocebus sabaeus.
For series [3], the system named is Mycobacterium tuberculosis. Kind of series: Antimycobacterial activity against rifampicin/isoniazid-susceptible Mycobacterium tuberculosis H37Rv ATCC 27294 at 1 ug/ml by BACTEC 460 radiometric method. In kind it is functional. In short, it runs like this: as §1
In series [4] the test system is Mycobacterium tuberculosis. Kind of series: Antimycobacterial activity against rifampicin/isoniazid-susceptible Mycobacterium tuberculosis H37Rv ATCC 27294 at 3.125 ug/ml by BACTEC 460 radiometric method. Type of series: functional. In short, it runs like this:
as §1

As for `N=C(N)NCCC[C@H](NC(=O)c1cc(C23CC4CC(CC(C4)C2)C3)c2ccccc2n1)C(=O)NN`, in series [1], the pIC50 was 7.67. In series [2], the Activity entry was “Non-toxic”. Further, the inhibition at 1 µg/mL in series [3] is 99%.
`COC(=O)[C@H](CCCNC(=N)N)NC(=O)c1cc(C23CC4CC(CC(C4)C2)C3)c2ccccc2n1` showed a pIC50 in series [1] of 6.87. Also, in series [2], the Activity result is recorded as “Non-toxic”. The inhibition at 3.125 µg/mL in series [4] is 99%.
